From paper PMC7935732 (Targeted Oncology, 2021)
“Also recorded” adds a separate entry of the source. Marks after values point to notes of the source that are not given here.

Assays:
[1] = Plasma pharmacokinetics, LC-MS/MS, non-compartmental analysis; assay type: in vivo, human; conditions: for CL/F / RAUC (accumulation ratio for AUC0–12): abemaciclib, geometric mean (% CV); for half-life / Cmax / AUC(0-inf) / AUC(0-t) / Vd/F: human, plasma; for Cmax: Mean abemaciclib Cmax
Summary of the method: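 Oral test compound, 150 or 200 mg. Plasma was sampled at 1–72 h after a single dose (Cycle 1 Day 1) and at 1–24 h after twice-daily dosing (Day 31), with doses held during sampling. Parent and two major active metabolites were measured by validated LC-MS/MS. Non-compartmental analysis; total active analytes summed. RAUC compares steady-state AUC0–12 with single-dose values. Descriptive statistics by dose.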

[2] = system: advanced and/or metastatic cancers; assay: Antitumor activity; assay type: in vivo, human
CDK 4 = conditions: in vitro; cited from earlier work
[3] = system: patients with advanced solid tumors; conditions: given twice daily on a continuous schedule (every 12 h); mainly Caucasian patients; cited from earlier work
breast cancer = conditions: larger population, including MONARCH plus; cited from earlier work
[4] = Breast cancer treated population, 150 mg (n1 = 10)
[5] = Breast cancer treated population, 200 mg (n1 = 11)
[6] = Breast cancer treated population, Total (n1 = 21)
[7] = Overall population, 150 mg (n = 12)
[8] = Overall population, 200 mg (n = 13)
[9] = Overall population, Total (n = 25)

For `CCN1CCN(Cc2ccc(Nc3ncc(F)c(-c4cc(F)c5nc(C)n(C(C)C)c5c4)n3)nc2)CC1` [abemaciclib], the CL/F ([1]; single oral dose 150 mg (C1D1), N 12) was 22.1 (63) L/h, the CL/F ([1]; single oral dose 200 mg (C1D1), N 13) was 26.4 (74) L/h and the “RAUC (accumulation ratio for AUC0–12)” value ([1]; steady state (C1D31) 150 mg every 12 h, n = 5) was 1.57 (106)^b. For the same compound, the “RAUC (accumulation ratio for AUC0–12)” value ([1]; steady state (C1D31) 200 mg every 12 h, N 10) was 2.10 (69), the half-life ([1]; oral, 200 mg) was roughly 24 h and the Cmax ([1]; oral, 200 mg, after multiple doses of 150 or 200 mg) was 260 to 320 ng/mL. The Cmax ([1]; oral, after a single dose) was 200 ng/mL, the AUC(0-inf) ([1]; po, 150 mg) was 6790 ng·h/mL and the AUC(0-t) ([1]; po, 150 mg) was 1700 ng·h/mL. The Vd/F ([1]; po, 150 mg) was 767 L, the half-life ([1]; po, 150 mg) was 22.4 h and the AUC(0-inf) ([1]; po, 200 mg) was 7580 ng·h/mL. For the same compound, the AUC(0-t) ([1]; po, 200 mg) was 1740 ng·h/mL, the Vd/F ([1]; po, 200 mg) was 955 L and the half-life ([1]; po, 200 mg) was 22.8 h. The Confirmed responder ([2]; 150 mg cohort) was 1, the “Patients achieving PR” value ([2]; 1 patient in each dose cohort) was 2 patients and the “Best overall response: Complete response (CR)” value (“Best overall response … (CR)” below) [2, 4] was 0 n (%). The “Best overall response: Partial response (PR)” value (“Best overall response … (PR)” below) [2, 4] was 1 (10.0) n (%), the “Best overall response: Progressive disease (PD)” value (“Best overall response … (PD)” for short) [2, 4] was 2 (20.0) n (%) and the “Disease control rate (CR+PR+SD)” value [2, 4] was 7 (70.0) n (%). For the same compound, the “Overall response rate (CR+PR)” value [2, 4] was 1 (10.0) n (%), the “Best overall response … (CR)” value [2, 5] was 0 n (%) and the “Best overall response … (PR)” value [2, 5] was 1 (9.1) n (%). The “Best overall response … (PD)” value [2, 5] was 1 (9.1) n (%), the “Disease control rate (CR+PR+SD)” value [2, 5] was 9 (81.8) n (%) and the “Overall response rate (CR+PR)” value [2, 5] was 1 (9.1) n (%). For the same compound, the “Best overall response … (CR)” value [2, 6] was 0 n (%), the “Best overall response … (PR)” value [2, 6] was 2 (9.5) n (%) and the “Best overall response … (PD)” value [2, 6] was 3 (14.3) n (%). For the same compound, the “Disease control rate (CR+PR+SD)” value [2, 6] was 16 (76.2) n (%), the “Overall response rate (CR+PR)” value [2, 6] was 2 (9.5) n (%) and the “Best overall response … (CR)” value [2, 7] was 0 n (%). For the same compound, the “Best overall response … (PR)” value [2, 7] was 1 (8.3) n (%), the “Best overall response … (PD)” value [2, 7] was 2 (16.7) n (%) and the “Disease control rate (CR+PR+SD)” value [2, 7] was 8 (66.7) n (%). For the same compound, the “Overall response rate (CR+PR)” value [2, 7] was 1 (8.3) n (%), the “Best overall response … (CR)” value [2, 8] was 0 n (%) and the “Best overall response … (PR)” value [2, 8] was 1 (7.7) n (%). For the same compound, the “Best overall response … (PD)” value [2, 8] was 2 (15.4) n (%), the “Disease control rate (CR+PR+SD)” value [2, 8] was 9 (69.2) n (%) and the “Overall response rate (CR+PR)” value [2, 8] was 1 (7.7) n (%). The “Best overall response … (CR)” value [2, 9] was 0 n (%), the “Best overall response … (PR)” value [2, 9] was 2 (8.0) n (%) and the “Best overall response … (PD)” value [2, 9] was 4 (16.0) n (%). For the same compound, the “Disease control rate (CR+PR+SD)” value [2, 9] was 17 (68.0) n (%), the “Overall response rate (CR+PR)” value [2, 9] was 2 (8.0) n (%) and the “Complete response (CR)” value ([2]; all treated patients (n = 25)) was “No complete response was observed; also recorded: no CR was observed”. The “Disease control rate (DCR)” value ([2]; all treated patients (n = 25)) was 68%, the “Patients achieving partial response (PR)” value ([2]; all treated patients (n = 25)) was 8% and the “Greater potency against CDK 4 than against CDK 6” value (CDK 4) was 14 times. The “Maximum tolerated dose (MTD)” value [3] was 200 mg and the Incidence of embolism (breast cancer) was “less than 5%”.
